Measured values from article PMC6677133 (European journal of medicinal chemistry, 2019).
Residues, ends and D or L forms follow the SMILES beside them.

Assays:
[1] = system: NL4–3 strain of HIV-1 (X4 strain); experiment: Anti-HIV-1 entry assay, one-day culture, intracellular p24 antigen in PBMCs; assay type: cell-based; details: unlinked control fragments alone; assay format not stated
[2] = target: CXCR4 (Homo sapiens, UniProt P61073); experiment: CXCR4 internalization assay, CHO-CXCR4-FLAG cells; assay type: cell-based; details: 1h of treatment at 100 nM
CXCR4, sequence (P61073 whole entry): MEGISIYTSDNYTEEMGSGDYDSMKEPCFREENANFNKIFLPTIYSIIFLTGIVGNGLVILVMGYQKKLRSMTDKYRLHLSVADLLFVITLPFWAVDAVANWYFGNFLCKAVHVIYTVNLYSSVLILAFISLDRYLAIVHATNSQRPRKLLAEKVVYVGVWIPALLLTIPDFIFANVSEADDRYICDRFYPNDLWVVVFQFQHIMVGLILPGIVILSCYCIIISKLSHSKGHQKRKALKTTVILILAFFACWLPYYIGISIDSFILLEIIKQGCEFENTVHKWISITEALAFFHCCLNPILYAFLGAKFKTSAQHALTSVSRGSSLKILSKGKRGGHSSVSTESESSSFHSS
Outline: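 CHO cells expressing N-terminally FLAG-tagged CXCR4 washed at 4°C in RPMI 1640 with 0.5% BSA. Seeded 3×10^5/well and exposed at 37°C to graded test compound, with SDF-1α as positive control. Surface receptor stained with anti-FLAG then FITC anti-mouse antibody, each 30 min at 4°C, and read at 485/528 nm. At least three independent experiments, mean ± SEM.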

CXCR4 internalization [2]	Molecule	antiviral activity [1]
	C[C@@H](O)[C@H](NC(=O)[C@H](CCCNC(=N)N)NC(=O)[C@@H]1CCCN1C(=O)[C@H](CC(N)=O)NC(=O)[C@H](CC(N)=O)NC(=O)[C@H](CC(N)=O)NC(=O)[C@@H](NC(=O)[C@H](CCCCN)NC(=O)[C@H](CCCNC(=N)N)NC(=O)[C@H](CCCCN)NC(=O)CCCCCN)[C@@H](C)O)C(=O)N[C@@H](CS)C(N)=O [AR6r] (HELM PEPTIDE1{[NCCCCCC(=O)[*:2]].K.R.K.T.N.N.N.P.R.T.C.[am]}$$$$V2.0)	did not show any antiviral activity
43.87%	SDF-1α	
